Experimental data from ChEMBL document CHEMBL3244135, “11,12-Secoprostaglandins. 1. Acylhydroxyalkanoic acids and related compounds” (J Med Chem, 1977).
The source made the active and inactive calls. The rule behind the calls is not given here.

What follows are molecules tested on Canis familiaris (assay: Renal vasodilatory activity in dog assessed as increase in renal blood flow administered through infusion into renal artery). Conditions: Canis lupus familiaris; Kidney.
Assay type: functional, organism-based

| SMILES | Activity |
| --- | --- |
| CCCCC[C@H](O)/C=C/[C@H]1[C@H](O)CC(=O)[C@@H]1CCCCCCC(=O)O [ALPROSTADIL] | Active |

Species: Mus musculus
Assay: Binding affinity to prostanoid receptor in [8-14C]-adenine-treated CD-1 mouse ovary assessed as increase in c-AMP production at 1 ug/mL after 30 mins by paper chromatographic analysis in presence of phosphodiesterase inhibitor theophylline
Assay type: tissue-based
Conditions: Female gonad
Method in brief: (§1)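 Virgin CD-1 female mice over 70 days old; three ovaries (15-25 mg), denuded of fat, preincubated 1 h at 37 °C in 2 ml aerated Krebs–Ringer phosphate pH 7.2 with 1 μCi adenine-8-14C. Theophylline (0.2 ml of 0.05 M stock) and compound in Me2SO then added, 30 min at 37 °C. Stopped with trichloroacetic acid; cAMP-14C isolated, paper chromatography; expressed as fold over untreated ovaries.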

| SMILES | fold change (FC) |
| --- | --- |
| CCCCC[C@H](O)/C=C/[C@H]1[C@H](O)CC(=O)[C@@H]1C/C=C\CCCC(=O)O | 75 |
| CCCCC[C@H](O)/C=C/[C@H]1[C@H](O)CC(=O)[C@@H]1CCCCCCC(=O)O [ALPROSTADIL] | 54 |
| CCCCCC(O)CCCC(CCCCCCC(=O)O)C(C)=O (mixture of isomers) | 2 |

Species: Mus musculus
Assay: Binding affinity to prostanoid receptor in [8-14C]-adenine-treated CD-1 mouse ovary assessed as increase in c-AMP production at 100 ug/mL after 30 mins by paper chromatographic analysis in presence of phosphodiesterase inhibitor theophylline
Assay type: tissue-based
Conditions: Female gonad
Method in brief: as §1

| SMILES | fold change (FC) |
| --- | --- |
| CC(=O)C(CCCCCCCCCO)CCCCCCC(=O)O (stereo not given) | 1 |
| CCCCCC(O)/C=C/CC(CCCCCCC(=O)O)C(C)=O (stereo not given) | 14 |
| CCCCCC(O)CCCC(CCCCCCC(=O)O)C(=O)CC (stereo not given) | 26 |
| CCCCCCC(O)CCC(CCCCCCC(=O)O)C(C)=O (stereo not given) | 11 |
| CCCCC[C@@H](O)CCCC(CCCCCCC(=O)O)C(C)=O (stereo not given in full) | 19 |
| CCCCCC(C)(O)CCCC(CCCCCCC(=O)O)C(C)=O (stereo not given) | 11 |
| CCCCC(O)CCCCC(CCCCCCC(=O)O)C(C)=O (stereo not given) | 20 |
| CCCCCC(O)CCCC(CCCCCCC(=O)O)C(C)O (stereo not given) | 33 |
| CCCCCC(O)CCCC(CCCCCCC(=O)O)C(C)=O (racemic) | 23 |
| CC(=O)C(CC#CC1(O)CCCCC1)CCCCCCC(=O)O (stereo not given) | 1 |
| CCCCCC(O)CCCC(CCCCCCC(=O)O)C(C)=O (mixture of isomers) | 23 |

Species: Mus musculus
Assay: Binding affinity to prostanoid receptor in [8-14C]-adenine-treated CD-1 mouse ovary assessed as increase in c-AMP production at 0.05 ug/mL after 30 mins by paper chromatographic analysis in presence of phosphodiesterase inhibitor theophylline
Assay type: tissue-based
Conditions: Female gonad
Method in brief: as §1

| SMILES | fold change (FC) |
| --- | --- |
| CCCCC[C@H](O)/C=C/[C@H]1[C@H](O)CC(=O)[C@@H]1C/C=C\CCCC(=O)O | 35 |
| CCCCC[C@H](O)/C=C/[C@H]1[C@H](O)CC(=O)[C@@H]1CCCCCCC(=O)O [ALPROSTADIL] | 29 |

Species: Mus musculus
Assay: Binding affinity to prostanoid receptor in [8-14C]-adenine-treated CD-1 mouse ovary assessed as increase in c-AMP production at 200 ug/mL after 30 mins by paper chromatographic analysis in presence of phosphodiesterase inhibitor theophylline
Assay type: tissue-based
Conditions: Female gonad
Method in brief: as §1

| SMILES | fold change (FC) |
| --- | --- |
| CCCCCC(O)CCCC(CCCCCCC(=O)O)C(C)=O (mixture of isomers) | 16 |

What follows are molecules tested against T1, 15-hydroxyprostaglandin dehydrogenase [NAD(+)] (Homo sapiens, UniProt P15428) (assay: Stability of the compound assessed as prostaglandin 15-hydroxydehydrogenase (unknown origin)-mediated metabolite formation). Conditions: not given.
T1 sequence (P15428 whole entry): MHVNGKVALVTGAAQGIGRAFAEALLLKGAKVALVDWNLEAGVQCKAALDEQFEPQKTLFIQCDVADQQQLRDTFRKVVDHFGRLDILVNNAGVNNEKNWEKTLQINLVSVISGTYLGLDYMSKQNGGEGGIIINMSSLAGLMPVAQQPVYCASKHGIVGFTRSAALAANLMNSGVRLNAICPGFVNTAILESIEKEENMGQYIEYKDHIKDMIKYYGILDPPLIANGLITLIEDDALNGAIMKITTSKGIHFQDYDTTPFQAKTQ
Assay type: ADME

| SMILES | Stability |
| --- | --- |
| CC(=O)C(CCCCCCCCCO)CCCCCCC(=O)O (stereo not given) | Stable |
| CCCCCC(O)/C=C/CC(CCCCCCC(=O)O)C(C)=O (stereo not given) | Stable |
| CCCCCC(O)CCCC(CCCCCCC(=O)O)C(=O)CC (stereo not given) | Stable |
| CCCCCCC(O)CCC(CCCCCCC(=O)O)C(C)=O (stereo not given) | Stable |
| CCCCC[C@@H](O)CCCC(CCCCCCC(=O)O)C(C)=O (stereo not given in full) | Stable |
| CCCCCC(C)(O)CCCC(CCCCCCC(=O)O)C(C)=O (stereo not given) | Stable |
| CCCCC(O)CCCCC(CCCCCCC(=O)O)C(C)=O (stereo not given) | Stable |
| CCCCCC(O)CCCC(CCCCCCC(=O)O)C(C)O (stereo not given) | Stable |
| CC(=O)C(CC#CC1(O)CCCCC1)CCCCCCC(=O)O (stereo not given) | Stable |

Species: Mus musculus
Assay: Binding affinity to prostanoid receptor in [8-14C]-adenine-treated CD-1 mouse ovary assessed as increase in c-AMP production at 0.1 ug/mL after 30 mins by paper chromatographic analysis in presence of phosphodiesterase inhibitor theophylline
Assay type: tissue-based
Conditions: Female gonad
Method in brief: as §1

| SMILES | fold change (FC) |
| --- | --- |
| CCCCC[C@H](O)/C=C/[C@H]1[C@H](O)CC(=O)[C@@H]1C/C=C\CCCC(=O)O | 57 |
| CCCCC[C@H](O)/C=C/[C@H]1[C@H](O)CC(=O)[C@@H]1CCCCCCC(=O)O [ALPROSTADIL] | 25 |

Species: Rattus norvegicus
Assay: Binding affinity to prostanoid receptor in Holtzman rat lipocytes assessed as compound equivalent to 1 ng cold PGE1 in displacing [3H]-PGE1 from receptor after 30 mins
Assay type: cell-based
Conditions: in the assay text read “after 60 mins” for “after 30 mins”
Method in brief: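 Test compound at appropriate concentrations incubated with 0.4 ng [3H]-PGE1 and 125 μg rat lipocyte binding preparation for 60 min at 37 °C. Bound [3H]-PGE1 then measured.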

| SMILES | Activity |
| --- | --- |
| CC(=O)C(CCCCCCCCCO)CCCCCCC(=O)O (stereo not given) | > 125 µgequiv |
| CCCCCC(O)/C=C/CC(CCCCCCC(=O)O)C(C)=O (stereo not given) | 3.2 µgequiv |
| CCCCC[C@H](O)/C=C/[C@H]1[C@H](O)CC(=O)[C@@H]1C/C=C\CCCC(=O)O | 1.4 ngequiv |
| CCCCCC(O)CCCC(CCCCCCC(=O)O)C(=O)CC (stereo not given) | 2.4 µgequiv |
| CCCCCCC(O)CCC(CCCCCCC(=O)O)C(C)=O (stereo not given) | 41 µgequiv |
| CCCCC[C@@H](O)CCCC(CCCCCCC(=O)O)C(C)=O (stereo not given in full) | 2.1 µgequiv |
| CCCCCC(C)(O)CCCC(CCCCCCC(=O)O)C(C)=O (stereo not given) | 0.4 µgequiv |
| CCCCC(O)CCCCC(CCCCCCC(=O)O)C(C)=O (stereo not given) | 2.1 µgequiv |
| CCCCCC(O)CCCC(CCCCCCC(=O)O)C(C)O (stereo not given) | 2.5 µgequiv |
| CCCCCC(O)CCCC(CCCCCCC(=O)O)C(C)=O (mixture of isomers) | 1.7 µgequiv |

Species: Mus musculus
Assay: Binding affinity to prostanoid receptor in [8-14C]-adenine-treated CD-1 mouse ovary assessed as increase in c-AMP production at 50 ug/mL after 30 mins by paper chromatographic analysis in presence of phosphodiesterase inhibitor theophylline
Assay type: tissue-based
Conditions: Female gonad
Method in brief: as §1

| SMILES | fold change (FC) |
| --- | --- |
| CCCCCC(O)CCCC(CCCCCCC(=O)O)C(C)=O (mixture of isomers) | 16 |

Species: Mus musculus
Assay: Binding affinity to prostanoid receptor in [8-14C]-adenine-treated CD-1 mouse ovary assessed as increase in c-AMP production at 25 ug/mL after 30 mins by paper chromatographic analysis in presence of phosphodiesterase inhibitor theophylline
Assay type: tissue-based
Conditions: Female gonad
Method in brief: as §1

| SMILES | fold change (FC) |
| --- | --- |
| CC(=O)C(CCCCCCCCCO)CCCCCCC(=O)O (stereo not given) | 1 |
| CCCCCC(O)/C=C/CC(CCCCCCC(=O)O)C(C)=O (stereo not given) | 8 |
| CCCCCC(O)CCCC(CCCCCCC(=O)O)C(=O)CC (stereo not given) | 17 |
| CCCCC[C@@H](O)CCCC(CCCCCCC(=O)O)C(C)=O (stereo not given in full) | 12 |
| CCCCCC(C)(O)CCCC(CCCCCCC(=O)O)C(C)=O (stereo not given) | 9 |
| CCCCC(O)CCCCC(CCCCCCC(=O)O)C(C)=O (stereo not given) | 9 |
| CCCCCC(O)CCCC(CCCCCCC(=O)O)C(C)O (stereo not given) | 25 |
| CCCCCC(O)CCCC(CCCCCCC(=O)O)C(C)=O (racemic) | 19 |
| CC(=O)C(CC#CC1(O)CCCCC1)CCCCCCC(=O)O (stereo not given) | 1 |
| CCCCCC(O)CCCC(CCCCCCC(=O)O)C(C)=O (mixture of isomers) | 14 |

Species: Mus musculus
Assay: Binding affinity to prostanoid receptor in [8-14C]-adenine-treated CD-1 mouse ovary assessed as increase in c-AMP production at 0.01 ug/mL after 30 mins by paper chromatographic analysis in presence of phosphodiesterase inhibitor theophylline
Assay type: tissue-based
Conditions: Female gonad
Method in brief: as §1

| SMILES | fold change (FC) |
| --- | --- |
| CCCCC[C@H](O)/C=C/[C@H]1[C@H](O)CC(=O)[C@@H]1C/C=C\CCCC(=O)O | 14 |
| CCCCC[C@H](O)/C=C/[C@H]1[C@H](O)CC(=O)[C@@H]1CCCCCCC(=O)O [ALPROSTADIL] | 8 |

Species: Mus musculus
Assay: Binding affinity to prostanoid receptor in [8-14C]-adenine-treated CD-1 mouse ovary assessed as increase in c-AMP production at 10 ug/mL after 30 mins by paper chromatographic analysis in presence of phosphodiesterase inhibitor theophylline
Assay type: tissue-based
Conditions: Female gonad
Method in brief: as §1

| SMILES | fold change (FC) |
| --- | --- |
| CC(=O)C(CCCCCCCCCO)CCCCCCC(=O)O (stereo not given) | 1 |
| CCCCCC(O)/C=C/CC(CCCCCCC(=O)O)C(C)=O (stereo not given) | 2 |
| CCCCC[C@H](O)/C=C/[C@H]1[C@H](O)CC(=O)[C@@H]1C/C=C\CCCC(=O)O | 80 |
| CCCCCC(O)CCCC(CCCCCCC(=O)O)C(=O)CC (stereo not given) | 6 |
| CCCCCCC(O)CCC(CCCCCCC(=O)O)C(C)=O (stereo not given) | 5 |
| CCCCC[C@@H](O)CCCC(CCCCCCC(=O)O)C(C)=O (stereo not given in full) | 5 |
| CCCCCC(C)(O)CCCC(CCCCCCC(=O)O)C(C)=O (stereo not given) | 4 |
| CCCCC(O)CCCCC(CCCCCCC(=O)O)C(C)=O (stereo not given) | 9 |
| CCCCCC(O)CCCC(CCCCCCC(=O)O)C(C)O (stereo not given) | 15 |
| CCCCCC(O)CCCC(CCCCCCC(=O)O)C(C)=O (racemic) | 7 |
| CCCCCC(O)CCCC(CCCCCCC(=O)O)C(C)=O (mixture of isomers) | 11 |

These molecules were tested on Cavia porcellus (assay: Inhibition of collagen-induced platelet aggregation in ip dosed guinea pig). Conditions: not given.
Assay type: functional

| SMILES | ED50 |
| --- | --- |
| CCCCC[C@H](O)/C=C/[C@H]1[C@H](O)CC(=O)[C@@H]1CCCCCCC(=O)O [ALPROSTADIL] | 0.02 mg/kg |

What follows are molecules tested on Cavia porcellus (assay: Inhibition of collagen-induced platelet aggregation in po dosed guinea pig). Conditions: not given.
Assay type: functional
Method in brief: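 Test compound given orally to guinea pigs. Collagen-induced platelet aggregation then measured. Potency expressed as ED50 in mg/kg.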

| SMILES | inhibition |
| --- | --- |
| CCCCC[C@H](O)/C=C/[C@H]1[C@H](O)CC(=O)[C@@H]1CCCCCCC(=O)O [ALPROSTADIL] | inactive |
